This passage reports MIC results from ChEMBL document CHEMBL4118255, “Synthesis and antibacterial evaluation of novel 11-O-aralkylcarbamoyl-3-O-descladinosylclarithromycin derivatives” (2018).

Usually MIC stands for the smallest concentration in the dilution series that meets the test's criterion for growth inhibition.

Holding throughout (type): functional
Assay [1] has as its system Staphylococcus aureus. The assay is described as follows: Antibacterial activity against methicillin-resistant Staphylococcus aureus ATCC 43300 after 24 hrs by tube-dilution method. The settings on record: ATCC 43300, 24 h. A digest of the protocol: (§1)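 MIC determined by the NCCLS-recommended standard broth microdilution method against erythromycin-resistant S. pneumoniae strains (A22072 mef, B1 erm, AB11 erm plus mef) and methicillin-resistant S. aureus ATCC43300.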

In assay [2] the test system is Staphylococcus aureus. The assay is described as follows: Antibacterial activity against erythromycin-susceptible Staphylococcus aureus ATCC 25923 after 24 hrs by […]. The conditions noted are these: ATCC 25923, 24 h.
In assay [3] the test system is Streptococcus pneumoniae. The assay is described as follows: Antibacterial activity against erythromycin-resistant Streptococcus pneumoniae AB11 harboring ermB and mefA genes after 24 hrs by tube-dilution method. The settings on record: AB11, 24 h. A digest of the protocol: as §1
In assay [4] the test system is Streptococcus pneumoniae. The assay is described as follows: Antibacterial activity against erythromycin-resistant Streptococcus pneumoniae A22072 harboring mefA gene after 24 hrs by […]. The conditions noted are these: A22072, 24 h.
Assay [5] relates to Streptococcus pyogenes. The assay is described as follows: Antibacterial activity against erythromycin-resistant Streptococcus pyogenes R1 after 24 hrs by tube-dilution method. The conditions noted are these: R1, 24 h.
Assay [6] relates to Escherichia coli. The assay is described as follows: Antibacterial activity against penicillin-susceptible Escherichia coli ATCC 25922 incubated for 24 hrs by […]. The settings on record: ATCC 25922, 24 h.
The subject of assay [7] is Streptococcus pyogenes. The assay is described as follows: Antibacterial activity against erythromycin-susceptible Streptococcus pyogenes after 24 hrs […].
In assay [8] the test system is Streptococcus pneumoniae. The assay is described as follows: Antibacterial activity against erythromycin-resistant Streptococcus pneumoniae B1 harboring ermB gene after 24 hrs by tube-dilution method. The conditions noted are these: B1, 24 h. A digest of the protocol:
as §1

Assay [9] has as its system Bacillus subtilis. The assay is described as follows: Antibacterial activity against erythromycin-susceptible Bacillus subtilis ATCC 9372 after 24 hrs by tube-dilution method. The settings on record: ATCC 9372, 24 h. A digest of the protocol: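 MIC by standard NCCLS broth microdilution. Reference macrolides clarithromycin and azithromycin run alongside.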
Assay [10] relates to Pseudomonas aeruginosa. The assay is described as follows: Antibacterial activity against penicillin-susceptible Pseudomonas aeruginosa ATCC 27853 incubated for 24 hrs by […]. The conditions noted are these: ATCC 27853, 24 h.

Molecules are shown by their SMILES. Values after ≈ are worked out from the molar mass of the structure shown. Where only a bound is given, the exact number is not on record here.

As for `CC[C@H]1OC(=O)[C@H](C)C(=O)[C@H](C)[C@@H](O[C@@H]2O[C@H](C)C[C@H](N(C)C)[C@H]2O)[C@](C)(OC)C[C@@H](C)C(=O)[C@H](C)[C@@H](OC(=O)NCCNC(=O)C#Cc2ccc(Cl)cc2)[C@]1(C)O`, the MIC is 64 µg/mL (≈ 76.5 µM) in assay [1]; 8 µg/mL (≈ 9.56 µM) in assay [2]; 64 µg/mL (≈ 76.5 µM) in assay [3]; 2 µg/mL (≈ 2.39 µM) in [4]; 128 µg/mL (≈ 153 µM) in assay [5]; over 128 µg/mL in assay [6]. The MIC in assay [7] is 1 µg/mL (≈ 1.2 µM); in assay [8] it was 128 µg/mL (≈ 153 µM); in [9] it was 2 µg/mL (≈ 2.39 µM); in assay [10], over 128 µg/mL.

`CC[C@H]1OC(=O)[C@H](C)C(=O)[C@H](C)[C@@H](O[C@@H]2O[C@H](C)C[C@H](N(C)C)[C@H]2O)[C@](C)(OC)C[C@@H](C)C(=O)[C@H](C)[C@@H](OC(=O)NCCNC(=O)C#Cc2ccc(Cl)cc2Cl)[C@]1(C)O`: the MIC in assay [1] is 128 µg/mL (≈ 147 µM); in assay [2] it was 16 µg/mL (≈ 18.4 µM); in assay [3] it was 128 µg/mL (≈ 147 µM); in [4], 2 µg/mL (≈ 2.3 µM); in assay [5], 128 µg/mL (≈ 147 µM); in assay [6], over 128 µg/mL. Further, the MIC in assay [7] was 1 µg/mL (≈ 1.15 µM); in assay [8], 128 µg/mL (≈ 147 µM); in assay [9], 1 µg/mL (≈ 1.15 µM); in [10] it was over 128 µg/mL.

Take `CC[C@H]1OC(=O)[C@H](C)C(=O)[C@H](C)[C@@H](O[C@@H]2O[C@H](C)C[C@H](N(C)C)[C@H]2O)[C@](C)(OC)C[C@@H](C)C(=O)[C@H](C)[C@@H](OC(=O)NCCNC(=O)C#Cc2ccc(F)cc2)[C@]1(C)O`: the MIC in [1] is 128 µg/mL (≈ 156 µM); in assay [2], 16 µg/mL (≈ 19.5 µM); in assay [3], 64 µg/mL (≈ 78.1 µM); in assay [4], 2 µg/mL (≈ 2.44 µM); in assay [5], over 128 µg/mL; in [6], over 128 µg/mL. Besides, the MIC in assay [7] is 1 µg/mL (≈ 1.22 µM); in assay [8] it was 128 µg/mL (≈ 156 µM); in [9] it was 2 µg/mL (≈ 2.44 µM); in assay [10], over 128 µg/mL.

`CC[C@H]1OC(=O)[C@H](C)C(=O)[C@H](C)[C@@H](O[C@@H]2O[C@H](C)C[C@H](N(C)C)[C@H]2O)[C@](C)(OC)C[C@@H](C)C(=O)/C(C)=C/[C@]1(C)O`: the MIC in assay [1] was over 128 µg/mL; in assay [2], over 128 µg/mL; in assay [3], over 128 µg/mL; in assay [4] it was 64 µg/mL (≈ 112 µM); in assay [5], over 128 µg/mL; in assay [6] it was over 128 µg/mL. Besides, the minimum inhibitory concentration (MIC) in assay [7] is over 16 µg/mL; in assay [8] it was over 128 µg/mL; in assay [9], 128 µg/mL (≈ 225 µM); in assay [10], 64 µg/mL (≈ 112 µM).

As for `CC[C@H]1OC(=O)[C@H](C)[C@@H](OC(=O)Cc2cccnc2)[C@H](C)[C@@H](O[C@@H]2O[C@H](C)C[C@H](N(C)C)[C@H]2O)[C@](C)(OC)C[C@@H](C)C(=O)/C(C)=C/[C@]1(C)O`, the MIC in assay [1] stood at 128 µg/mL (≈ 185 µM); in assay [2], 1 µg/mL (≈ 1.45 µM); in assay [3], 16 µg/mL (≈ 23.2 µM); in assay [4], 1 µg/mL (≈ 1.45 µM); in [5], 128 µg/mL (≈ 185 µM); in [6] it was 128 µg/mL (≈ 185 µM). For the same compound, the MIC in assay [7] turned out to be 0.25 µg/mL (≈ 0.362 µM); in assay [8], 32 µg/mL (≈ 46.3 µM); in assay [9] it was 1 µg/mL (≈ 1.45 µM); in assay [10], 128 µg/mL (≈ 185 µM).

For the compound `CC[C@H]1OC(=O)[C@H](C)[C@@H](OC(=O)Cc2cccnc2)[C@H](C)[C@@H](O[C@@H]2O[C@H](C)C[C@H](N(C)C)[C@H]2O)[C@](C)(OC)C[C@@H](C)C(=O)[C@H](C)[C@@H](OC(=O)NCCNC(=O)/C=C/c2ccc([N+](=O)[O-])cc2)[C@]1(C)O`, the minimal inhibitory concentration (MIC) in assay [1] is 64 µg/mL (≈ 66 µM); in assay [2], 8 µg/mL (≈ 8.25 µM); in assay [3], 8 µg/mL (≈ 8.25 µM); in [4] it was 1 µg/mL (≈ 1.03 µM); in assay [5] it was over 128 µg/mL; in assay [6], 128 µg/mL (≈ 132 µM). In addition, the MIC came out at 0.125 µg/mL (≈ 0.129 µM) in assay [7], 32 µg/mL (≈ 33 µM) in assay [8], 4 µg/mL (≈ 4.12 µM) in assay [9] and 128 µg/mL (≈ 132 µM) in assay [10].

In the case of `CC[C@H]1OC(=O)[C@H](C)[C@@H](OC(=O)Cc2cccnc2)[C@H](C)[C@@H](O[C@@H]2O[C@H](C)C[C@H](N(C)C)[C@H]2O)[C@](C)(OC)C[C@@H](C)C(=O)[C@H](C)[C@@H](OC(=O)NCCNC(=O)C#Cc2ccc(C)cc2)[C@]1(C)O`, the MIC was 128 µg/mL (≈ 137 µM) in assay [1]; 8 µg/mL (≈ 8.54 µM) in assay [2]; 32 µg/mL (≈ 34.1 µM) in [3]; 1 µg/mL (≈ 1.07 µM) in [4]; over 128 µg/mL in assay [5]; over 128 µg/mL in assay [6]. The MIC was 0.25 µg/mL (≈ 0.267 µM) in assay [7], 64 µg/mL (≈ 68.3 µM) in assay [8], 2 µg/mL (≈ 2.13 µM) in assay [9] and over 128 µg/mL in [10].

Turning to `CC[C@H]1OC(=O)[C@H](C)C(=O)[C@H](C)[C@@H](O[C@@H]2O[C@H](C)C[C@H](N(C)C)[C@H]2O)[C@](C)(OC)C[C@@H](C)C(=O)[C@H](C)[C@@H](OC(=O)NCCNC(=O)C#Cc2ccccc2)[C@]1(C)O`, the MIC in [1] was 128 µg/mL (≈ 160 µM); in [2] it was 32 µg/mL (≈ 39.9 µM); in assay [3] it was 128 µg/mL (≈ 160 µM); in assay [4], 4 µg/mL (≈ 4.99 µM); in assay [5] it was over 128 µg/mL; in assay [6], over 128 µg/mL. Besides, the MIC in [7] was 2 µg/mL (≈ 2.49 µM); in assay [8] it was 128 µg/mL (≈ 160 µM); in [9], 4 µg/mL (≈ 4.99 µM); in assay [10], over 128 µg/mL.

Regarding `CC[C@H]1OC(=O)[C@H](C)C(=O)[C@H](C)[C@@H](O[C@@H]2O[C@H](C)C[C@H](N(C)C)[C@H]2O)[C@](C)(OC)C[C@@H](C)C(=O)[C@H](C)[C@@H](OC(=O)NCCNC(=O)C#Cc2cccc3ccccc23)[C@]1(C)O`, the minimum inhibitory concentration (MIC) in assay [1] is 64 µg/mL (≈ 75.1 µM); in assay [2], 16 µg/mL (≈ 18.8 µM); in assay [3] it was 128 µg/mL (≈ 150 µM); in assay [4] it was 1 µg/mL (≈ 1.17 µM); in [5], 64 µg/mL (≈ 75.1 µM); in [6] it was over 128 µg/mL. The MIC was 0.5 µg/mL (≈ 0.587 µM) in assay [7], 128 µg/mL (≈ 150 µM) in [8], 1 µg/mL (≈ 1.17 µM) in [9] and over 128 µg/mL in assay [10].

For the compound `CC[C@H]1OC(=O)[C@H](C)C(=O)[C@H](C)[C@@H](O[C@@H]2O[C@H](C)C[C@H](N(C)C)[C@H]2O)[C@](C)(OC)C[C@@H](C)C(=O)[C@H](C)[C@@H](OC(=O)NCCNC(=O)C#Cc2ccccc2Cl)[C@]1(C)O`, the MIC in assay [1] was 128 µg/mL (≈ 153 µM); in assay [2], 16 µg/mL (≈ 19.1 µM); in [3], 128 µg/mL (≈ 153 µM); in assay [4], 2 µg/mL (≈ 2.39 µM); in assay [5], over 128 µg/mL; in [6], over 128 µg/mL. Moreover, the MIC in assay [7] was 1 µg/mL (≈ 1.2 µM); in [8], 128 µg/mL (≈ 153 µM); in assay [9] it was 4 µg/mL (≈ 4.78 µM); in [10] it was over 128 µg/mL.

For `CC[C@H]1OC(=O)[C@H](C)[C@@H](O[C@H]2C[C@@](C)(OC)[C@@H](O)[C@H](C)O2)[C@H](C)[C@@H](O[C@@H]2O[C@H](C)C[C@H](N(C)C)[C@H]2O)[C@](C)(O)C[C@@H](C)CN(C)[C@H](C)[C@@H](O)[C@]1(C)O` [AZITHROMYCIN], the MIC was over 128 µg/mL in [1]; 0.25 µg/mL (≈ 0.334 µM) in assay [2]; over 128 µg/mL in assay [3]; 4 µg/mL (≈ 5.34 µM) in assay [4]; over 128 µg/mL in [5]; 16 µg/mL (≈ 21.4 µM) in assay [6]. Besides, the MIC in assay [7] was 0.03 µg/mL (≈ 0.0401 µM); in [8] it was over 128 µg/mL; in assay [9], 0.25 µg/mL (≈ 0.334 µM); in assay [10], 16 µg/mL (≈ 21.4 µM).
